A word on the Ki: it is a dissociation constant, usually derived from enzyme kinetics or from competition with a known ligand. A higher Ki goes with weaker binding.

This passage reports Ki and Activity results from ChEMBL document CHEMBL1137350, “Discovery of a new class of macrocyclic antagonists to the human motilin receptor” (J Med Chem, 2006).

The target in assay [1] is T1, Motilin receptor (Homo sapiens, UniProt O43193). Kind of assay: Displacement of [125I]motilin from human MOTR. In short, it runs like this: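 Competition binding on isolated membranes expressing human motilin receptor, with radioiodinated porcine motilin ([125I]-motilin) as tracer. 11-point concentration curves gave Ki, with a top test concentration of 10 µM. Compounds came from 10 mM DMSO stocks stored at -60 °C.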
T1 sequence (O43193 whole entry): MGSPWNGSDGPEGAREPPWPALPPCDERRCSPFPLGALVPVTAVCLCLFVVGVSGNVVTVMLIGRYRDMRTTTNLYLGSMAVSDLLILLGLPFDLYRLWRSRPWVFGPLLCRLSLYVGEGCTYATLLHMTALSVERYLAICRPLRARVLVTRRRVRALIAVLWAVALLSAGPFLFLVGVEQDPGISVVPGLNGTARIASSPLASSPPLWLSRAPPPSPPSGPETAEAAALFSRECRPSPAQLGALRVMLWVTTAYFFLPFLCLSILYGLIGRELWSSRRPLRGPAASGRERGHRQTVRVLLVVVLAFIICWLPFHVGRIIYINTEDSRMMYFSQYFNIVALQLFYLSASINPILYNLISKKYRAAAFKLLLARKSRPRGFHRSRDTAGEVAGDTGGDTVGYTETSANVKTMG
On the technique in general: Loss of bound radioactivity is the signal in a displacement assay; it reports binding, not function.

The target in assay [2] is T1, Motilin receptor. Kind of assay: Activity at human MOTR expressed in CHO cells assessed as inhibition of motilin-induced calcium release upto 10 uM. Type of assay: functional, cell-based. The following applies: filed as antagonist. In short, it runs like this: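 Aequorin luminescence assay on whole CHO cells expressing cloned human motilin receptor, measuring inhibition of motilin-induced Ca2+ release. Agonist activity was also checked at concentrations up to 10 µM. Compounds were TFA salts held as 10 mM DMSO stocks at -60 °C.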

SMILES strings stand for the structures. A value given as a limit tells only on which side of the number the result lay.

`CCC[C@@H]1NC(=O)[C@@H](Cc2ccccc2)NC(=O)[C@@H](Cc2ccc(O)cc2)NCCOc2ccccc2/C=C/CNC1=O`: the Ki in assay [1] was 1.52 µM. Further, the Activity entry in assay [2] was “Antagonist”.

Regarding `CCC[C@@H]1NC(=O)[C@@H](C(C)C)NC(=O)[C@@H](Cc2ccc(O)cc2)NCCCc2ccccc2/C=C/CNC1=O`, the Ki in assay [1] is above 10 µM. The Activity result in assay [2] is “Antagonist”.

Turning to `CCC[C@@H]1NC(=O)[C@@H](C(C)C)NC(=O)[C@@H](Cc2ccc(O)cc2)NCc2ccccc2CCCCNC1=O`, the Ki in assay [1] was above 10 µM. The Activity result in assay [2] was “Antagonist”.

`CCC[C@@H]1NC(=O)[C@@H](C(C)C)NC[C@@H](Cc2ccc(O)cc2)NCCOc2ccccc2CCCNC1=O` showed a Ki in assay [1] of 3.24 µM. In addition, the Activity result in assay [2] is “Antagonist”.

As to `CCC[C@@H]1NC(=O)[C@@H](C(C)C)NNC(=O)[C@@H](Cc2ccc(O)cc2)NCCOc2ccccc2CCCNC1=O`, the Ki in assay [1] was determined as 2.37 µM. The Activity entry in assay [2] is “Antagonist”.

With `CCC[C@@H]1NC(=O)[C@@H](C(C)C)NC(=O)[C@@H](C(C)C)NCCOc2ccccc2/C=C/CNC1=O`, the Ki in assay [1] worked out at 3.57 µM. Moreover, in assay [2], the Activity entry was “Antagonist”.

In assay [1], `CCC[C@@H]1NC(=O)[C@@H](C(C)C)NC(=O)[C@@H](Cc2ccc(O)cc2)N(C)CCOc2ccccc2CCCNC1=O` gave a Ki of 2.78 µM. Besides, the Activity entry in assay [2] was “Antagonist”.

In the case of `CCC[C@H]1NC(=O)[C@@H](C(C)C)NC(=O)[C@@H](Cc2ccc(O)cc2)NCCOc2ccccc2/C=C/CNC1=O`, the affinity in assay [1], expressed as Ki, was 0.335 µM. In assay [2], the Activity result was “Antagonist”.

In assay [1], `CCC[C@@H]1NC(=O)[C@@H](C(C)C)N(C)C(=O)[C@@H](Cc2ccc(O)cc2)NCCOc2ccccc2CCCNC1=O` had a Ki above 10 µM. The Activity entry in assay [2] is “Antagonist”.

As to `CCC[C@@H]1NC(=O)[C@@H](C(C)C)NC(=O)[C@@H](Cc2ccc(O)cc2)NCCc2ccccc2/C=C/CNC1=O`, the affinity in assay [1] corresponds to a Ki of 9.73 µM. In addition, the Activity result in assay [2] was “Antagonist”.

`CCC[C@@H]1NC(=O)[C@H](C(C)C)NC(=O)[C@@H](Cc2ccc(O)cc2)NCCOc2ccccc2/C=C/CNC1=O`: the Ki in assay [1] is above 10 µM. For the same compound, the Activity entry in assay [2] is “Antagonist”.

As to `CCC[C@@H]1NC(=O)[C@@H](C(C)C)NC(=O)[C@@H](Cc2ccc(O)cc2)NCCc2ccccc2/C=C\CCNC1=O`, the Ki in assay [1] was above 10 µM. Also, the Activity result in assay [2] was “Antagonist”.

Consider `CCC[C@@H]1NC(=O)[C@@H](C(C)C)NC(=O)[C@@H](c2ccccc2)NCCOc2ccccc2CCCNC1=O`, for which, in assay [1], the Ki was above 10 µM. In assay [2], the Activity result is “Antagonist”.

`CCC[C@@H]1NC(=O)[C@@H](C)NC(=O)[C@@H](Cc2ccc(O)cc2)NCCOc2ccccc2/C=C/CNC1=O`: in assay [1], the affinity corresponds to a Ki of 0.196 µM. Besides, in assay [2], the Activity entry was “Antagonist”.

Turning to `CC(C)[C@H]1NC(=O)[C@@H](Cc2ccc(O)cc2)NCCOc2ccccc2/C=C/CNC(=O)[C@H](CO)NC1=O`, the affinity in assay [1] corresponds to a Ki of 0.65 µM. Besides, in assay [2], the Activity result is “Antagonist”.

In turn, `CC[C@H](C)[C@H](NC(=O)[C@@H]1CCCN1C(=O)[C@@H](NC(=O)[C@@H](N)Cc1ccccc1)C(C)C)C(=O)N[C@@H](Cc1ccccc1)C(=O)N[C@H](C(=O)N[C@@H](Cc1ccc(O)cc1)C(=O)NCC(=O)N[C@@H](CCC(=O)O)C(=O)N[C@@H](CC(C)C)C(=O)N[C@@H](CCC(N)=O)C(=O)N[C@@H](CCCNC(=N)N)C(=O)N[C@@H](CCSC)C(=O)N[C@@H](CCC(N)=O)C(=O)N[C@@H](CCC(=O)O)C(=O)N[C@@H](CCCCN)C(=O)N[C@@H](CCC(=O)O)C(=O)N[C@@H](CCCNC(=N)N)C(=O)N[C@@H](CC(N)=O)C(=O)N[C@@H](CCCCN)C(=O)NCC(=O)N[C@@H](CCC(N)=O)C(=O)O)[C@@H](C)O` [MOTILIN] came in with a Ki in assay [1] of 0.00036 µM.

As to `CCC[C@@H]1NC(=O)[C@@H](C(C)C)NC(=O)[C@@H](Cc2ccc(O)cc2)NCCOc2ccccc2CCCNC1=O`, in assay [1], the Ki is 0.055 µM. The Activity entry in assay [2] is “Antagonist”.

Compound `CC(C)[C@H]1NC(=O)[C@@H](Cc2ccc(O)cc2)NCCOc2ccccc2/C=C/CNC(=O)[C@H](Cc2ccccc2)NC1=O` showed a Ki in assay [1] of 0.185 µM. Also, in assay [2], the Activity result is “Antagonist”.

`CCC[C@@H]1NC(=O)[C@@H](C(C)C)NC(=O)[C@@H](CCc2ccccc2)NCCOc2ccccc2CCCNC1=O` displayed a Ki in assay [1] of 1.49 µM. For the same compound, the Activity result in assay [2] was “Antagonist”.

The compound `CCC[C@@H]1NC(=O)[C@@H](CCC(=O)O)NC(=O)[C@@H](Cc2ccc(O)cc2)NCCOc2ccccc2/C=C/CNC1=O` had a Ki in assay [1] of 4.9 µM. In addition, the Activity result in assay [2] was “Antagonist”.

Turning to `CCC[C@@H]1NC(=O)[C@@H](C(C)C)NC(=O)[C@@H](C)NCCOc2ccccc2/C=C/CNC1=O`, in assay [1], the Ki was above 10 µM. For the same compound, the Activity entry in assay [2] is “Antagonist”.

For the compound `CCC[C@@H]1NC(=O)[C@@H](C(C)C)NC(=O)[C@@H](Cc2ccc3ccccc3c2)NCCOc2ccccc2CCCNC1=O`, the affinity in assay [1], expressed as Ki, was 0.079 µM. In addition, in assay [2], the Activity entry is “Antagonist”.

In assay [1], `CCC[C@@H]1NC(=O)[C@@H](C(C)C)NC(=O)[C@@H](Cc2ccc(O)cc2)NC/C=C/CCNC1=O` returned a Ki of 0.701 µM. The Activity result in assay [2] was “Antagonist”.

In the case of `CCC[C@@H]1NC(=O)[C@@H](C(C)C)NC(=O)[C@H](Cc2ccc(O)cc2)NCCOc2ccccc2/C=C/CNC1=O`, in assay [1], the Ki was above 10 µM. For the same compound, the Activity result in assay [2] is “Antagonist”.

Compound `CCC[C@@H]1NC(=O)[C@@H](C(C)C)NC(=O)[C@@H](Cc2ccccc2)NCCOc2ccccc2CCCNC1=O` had a Ki in assay [1] of 0.057 µM. The Activity entry in assay [2] is “Antagonist”.

In assay [1], `CCC[C@@H]1NC(=O)[C@@H](C(C)C)NC(=O)[C@@H](CC2CCCCC2)NCCOc2ccccc2CCCNC1=O` displayed a Ki of 3.25 µM. Further, the Activity result in assay [2] is “Antagonist”.

With `CCC[C@@H]1NC(=O)[C@@H](C(C)C)NC(=O)[C@@H](Cc2ccc(O)cc2)NCCCc2ccccc2/C=C\CCNC1=O`, in assay [1], the affinity corresponds to a Ki of 7.29 µM. For the same compound, the Activity entry in assay [2] is “Antagonist”.

In assay [1], `CCC[C@@H]1NC(=O)[C@@H](C(C)C)NC(=O)[C@@H](Cc2ccc(O)cc2)NCCCCCCCCNC1=O` yielded a Ki of 1.2 µM. In addition, the Activity result in assay [2] is “Antagonist”.

Take `CC(C)[C@H]1NC(=O)[C@@H](Cc2ccc(O)cc2)NCCOc2ccccc2/C=C/CNC(=O)[C@H](CC(=O)O)NC1=O`: the Ki in assay [1] was 2.55 µM. Also, the Activity result in assay [2] is “Antagonist”.

`CCC[C@@H]1NC(=O)[C@@H](C(C)C)NC(=O)[C@@H](Cc2csc3ccccc23)NCCOc2ccccc2CCCNC1=O` yielded a Ki in assay [1] of 0.011 µM. In addition, the Activity result in assay [2] was “Antagonist”.

As for `CCC[C@@H]1NC(=O)[C@@H](C(C)C)NC(=O)[C@@H](Cc2ccc(O)cc2)NCCc2ccccc2CCCNC1=O`, the Ki in assay [1] is above 10 µM. Also, the Activity entry in assay [2] was “Antagonist”.

Turning to `CCC[C@@H]1NC(=O)[C@@H](C(C)C)NC(=O)[C@@H](CCC(=O)O)NCCOc2ccccc2/C=C/CNC1=O`, the Ki in assay [1] was above 10 µM. Further, the Activity entry in assay [2] is “Antagonist”.

`CCC[C@@H]1NC(=O)[C@@H](C(C)C)NC(=O)[C@@H](Cc2c[nH]c3ccccc23)NCCOc2ccccc2CCCNC1=O` displayed a Ki in assay [1] of 0.255 µM. Also, the Activity result in assay [2] is “Antagonist”.

`CCC[C@@H]1NC(=O)[C@@H](C(C)C)NC(=O)[C@@H](Cc2ccc(O)cc2)NCCc2ccccc2CCCCNC1=O`: the Ki in assay [1] stood at 6.06 µM. The Activity result in assay [2] is “Antagonist”.

`CCC[C@H](NC(=O)[C@H](NC(=O)[C@H](N)Cc1ccc(O)cc1)C(C)C)C(N)=O` displayed a Ki in assay [1] above 10 µM. Besides, the Activity entry in assay [2] was “Antagonist”.

In assay [1], `CCC[C@@H]1NC(=O)[C@@H](C(C)C)NC(=O)[C@@H](Cc2ccc(O)cc2)NCCCc2ccccc2CCNC1=O` yielded a Ki above 10 µM. Also, in assay [2], the Activity entry was “Antagonist”.

With `CCC[C@@H]1NC(=O)[C@@H](C(C)C)NC(=O)[C@@H](CCCCN)NCCOc2ccccc2/C=C/CNC1=O`, the Ki in assay [1] is above 10 µM. Moreover, the Activity result in assay [2] is “Antagonist”.

In assay [1], `CC(C)[C@H]1NC(=O)[C@@H](Cc2ccc(O)cc2)NCCOc2ccccc2/C=C/CNC(=O)[C@H](CCCCN)NC1=O` displayed an inhibition constant Ki of 0.664 µM. Also, in assay [2], the Activity entry is “Antagonist”.

As to `CC(C)C[C@H]1C(=O)NCCCc2ccccc2OCCN[C@H](Cc2ccc(O)cc2)C(=O)N[C@H](C(C)C)C(=O)N1C`, the affinity in assay [1] corresponds to a Ki of 0.222 µM. For the same compound, the Activity entry in assay [2] is “Antagonist”.

The compound `CCC[C@@H]1NC(=O)[C@@H](C(C)C)NC(=O)[C@@H](Cc2ccc(O)cc2)NCCCCc2ccccc2CCNC1=O` returned a Ki in assay [1] of 6.06 µM. For the same compound, the Activity entry in assay [2] was “Antagonist”.

`CC(C)[C@H]1NC(=O)[C@@H](Cc2ccc(O)cc2)NCCOc2ccccc2/C=C/CNC(=O)[C@H](C)NC1=O` had a Ki in assay [1] of 1.39 µM. In addition, the Activity entry in assay [2] is “Antagonist”.

Regarding `CCC[C@@H]1NC(=O)[C@@H](C(C)C)NC(=O)[C@@H](Cc2ccc(O)cc2)N(C(C)=O)CCOc2ccccc2CCCNC1=O`, the affinity in assay [1], expressed as Ki, was 6.39 µM. Further, the Activity entry in assay [2] was “Antagonist”.

Turning to `CCC[C@@H]1NC(=O)[C@@H](C(C)C)NC(=O)[C@@H](Cc2ccc(O)cc2)NCCCc2ccccc2CCCNC1=O`, the Ki in assay [1] is above 10 µM. Further, the Activity result in assay [2] was “Antagonist”.

For `CCC[C@@H]1NC(=O)[C@@H](C(C)C)NC(=O)[C@@H](Cc2ccccc2)NCCOc2ccccc2/C=C/CNC1=O`, the affinity in assay [1], expressed as Ki, was 0.078 µM. Besides, the Activity result in assay [2] was “Antagonist”.

In assay [1], `CCC[C@@H]1NC(=O)[C@@H](C(C)C)OC(=O)[C@@H](Cc2ccc(O)cc2)NCCOc2ccccc2CCCNC1=O` had an inhibitory constant (Ki) of 0.192 µM. For the same compound, the Activity entry in assay [2] was “Antagonist”.

`CCC[C@H](NC(=O)[C@H](NC(=O)[C@@H](Cc1ccc(O)cc1)NCCOc1ccccc1/C=C/CNC(C)=O)C(C)C)C(N)=O` had a Ki in assay [1] above 10 µM. For the same compound, in assay [2], the Activity entry was “Antagonist”.

`CCC[C@@H]1NC(=O)[C@@H](C(C)C)NC(=O)[C@@H](Cc2ccc(O)cc2)NCCOc2ccccc2CCNC1=O` displayed a Ki in assay [1] of 0.982 µM. For the same compound, the Activity result in assay [2] was “Antagonist”.
